Screens from PubChem.
This is one part of a sample in which hits are shown more often than they occur.
A1 apoptosis 2: compounds inhibiting A1, read as caspase activation; 24,000 tested, under 10 active; caspase activation, % (no concentration beside the values); MEF A1-2A-BIM cells, caspase-Glo luminescence, 3 h; percent of clofoctol response, DMSO zero; in the data active = caspase activation above about 5.9%
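Material: mouse embryonic fibroblasts co-expressing A1 and BIM (A1-2A-BIM), primed for A1 dependence / Quantity: 2500 cells/well / Buffer or medium: RPMI-1640 growth medium with 10% FBS / Doses: 50 nL compound per well, pinned / Schedule: 3 h compound exposure at 37 °C / Signal: Caspase-Glo luminescence (DEVD substrate) / Measure: Caspase-3/7 activation, seen as rise in luminescence signal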
INS-1E rescue: preserves ATP levels in cytokine-treated INS-1E cells; 0.1% of 20,000 active; INS-1E cytokine-induced death, ATP luminescence, 48 h; normalised: neutral wells 0, positive control 100; AID 488910; protection from cytokine-induced ATP loss, % at 10 µM;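 active = mean replicate protection from cytokine-induced ATP loss at least 50% and at least 75% of replicates each reaching 50%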
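Material: INS-1E rat cells; Quantity: 8000 cells/well; Buffer or medium: phenol-red-free RPMI with 5% fetal bovine serum; Probe or stimulus: cytokine cocktail of IFN-γ, TNF-α and IL-1β; Compound dosing: single test concentration per compound, delivered by pin transfer; Incubation: 48 h co-treatment, 10 min post-lysis read; Signal: CellTiter-Glo luminescence.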
T cruzi HTS: intracellular Trypanosoma cruzi inhibition | intracellular Trypanosoma cruzi in host cells, plate reader | activity score (inhibition), % at 5.01 µM | 4.9% of 22,000 active | AID 651903; in the data active = activity score above about 55%;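 note: parasites and compound incubated about four days before reading; 0% = median of neutral control wells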
Starred values were filed as active, the others as inactive; ? = inconclusive; nt = not tested or not shown.

SMILES	A1 apoptosis 2	INS-1E rescue	T cruzi HTS
C[C@@H]1CCCCO[C@H](CN(C)Cc2ccc(Cl)c(Cl)c2)[C@@H](C)CN([C@H](C)CO)C(=O)c2cc(NC(=O)Nc3ccc4c(c3)OCO4)ccc2O1	nt	-26	69*
C[C@@H]1CN([C@@H](C)CO)C(=O)c2cccc(NC(=O)c3ccncc3)c2O[C@@H]1CN(C)Cc1ccc(Cl)c(Cl)c1	-1	-8	68*
Cc1ccc(S(=O)(=O)Nc2ccc3c(c2)C(=O)N([C@@H](C)CO)C[C@H](C)[C@H](CN(C)Cc2ccc(Cl)c(Cl)c2)O3)cc1	-1	nt	14*
C=CC[C@]1(C(=O)N2CCCCC2)N=C(c2ccc(OCCCO)cc2)O[C@H]1c1ccccc1	0	nt	nt
C[C@H]1CN([C@@H](C)CO)C(=O)Cc2cc(NC(=O)Nc3ccc(C(F)(F)F)cc3)ccc2O[C@@H]1CN(C)Cc1ccc2c(c1)OCO2	nt	-7	18
Cn1cc(/C=N/NC(=O)c2cccc(C(=O)NO)c2)c2ccccc21	1	-2	-2
COc1ccc(NC(=O)Nc2ccc3c(c2)CC(=O)N([C@H](C)CO)C[C@@H](C)[C@@H](CN(C)Cc2ccc(Cl)c(Cl)c2)O3)cc1	2	-53	74*
C[C@H]1CN([C@@H](C)CO)C(=O)c2cccc(NC(=O)Nc3ccccc3)c2O[C@@H]1CN(C)Cc1ccc(C(=O)Nc2ccccc2N)cc1	-1	17	74*
O=C(CCCCCCC(=O)Nc1ccccc1O)N/N=C/c1ccc([N+](=O)[O-])c(O)c1	-1	13	-2
COC(=O)CCCCCCC(=O)N/N=C/c1ccoc1	-1	-1	-5
C[C@H]1CN([C@@H](C)CO)C(=O)Cc2cc(NC(=O)Nc3cccc4ccccc34)ccc2O[C@H]1CN(C)Cc1ccc(Oc2ccccc2)cc1	nt	-21	26
C[C@H]1CN([C@@H](C)CO)C(=O)Cc2cc(NC(=O)c3ccncc3)ccc2O[C@H]1CN(C)Cc1ccc(C(=O)Nc2ccccc2N)cc1	nt	1	34
C[C@@H]1CN([C@H](C)CO)C(=O)Cc2cc(NC(=O)Nc3ccccc3)ccc2O[C@H]1CN(C)Cc1ccc(Oc2ccccc2)cc1	nt	-46	49
Cc1cc(C(=O)Nc2cccc3c2O[C@@H](CN(C)Cc2ccc(-c4ccccc4)cc2)[C@@H](C)CN([C@H](C)CO)C3=O)n(C)n1	-1	-20	64*
O=C(CCCCCC(=O)Nc1ccccc1O)N/N=C\c1cccnc1Br	nt	-7	-1
C[C@H](CO)N1C[C@H](C)[C@@H](CN(C)Cc2ccc3c(c2)OCO3)Oc2c(NS(=O)(=O)c3ccc(Cl)cc3)cccc2C1=O	-1	10	58*
C[C@H](CO)N1C[C@H](C)[C@H](CN(C)Cc2ccccc2)Oc2c(NC(=O)c3ccncc3)cccc2C1=O	-1	-1	81*
C[C@@H]1CN([C@@H](C)CO)C(=O)CCCn2nncc2CO[C@H]1CN(C)S(=O)(=O)c1ccc(-c2ccccc2)cc1	2	-4	11
C[C@H](CO)N1C[C@H](C)[C@@H](CN(C)Cc2ccc(Cl)c(Cl)c2)Oc2ccc(NS(=O)(=O)c3ccc(Cl)cc3)cc2C1=O	nt	-6	64*
O=C1O[C@H](c2ccccc2)[C@H](c2ccccc2)N2[C@H]1[C@@H](C(=O)NC[C@H](O)c1ccccc1)[C@]1(C(=O)Nc3ccccc31)[C@H]2c1ccccc1OCCO	-2	nt	nt
C[C@@H]1CCCCO[C@H](CN(C)Cc2ccc(Cl)c(Cl)c2)[C@H](C)CN([C@@H](C)CO)C(=O)c2cc(NC(=O)Nc3ccc4c(c3)OCO4)ccc2O1	-2	nt	nt
O=C(CCCCCCC(=O)Nc1ccccc1O)N/N=C/c1cccc(O)c1	0	-2	-3
O=C(N/N=C/c1cccc(Br)c1)c1ccccc1O	-3	-15	-14
CC(C)(C)OC(=O)Nc1cccc(/C=N/NC(=O)c2ccccc2O)c1	-1	-6	-4
COc1ccc(NC(=O)Nc2ccc3c(c2)CC(=O)N([C@H](C)CO)C[C@@H](C)[C@H](CN(C)Cc2ccc(Cl)c(Cl)c2)O3)cc1	nt	-29	?
SMILES	A1 apoptosis 2	INS-1E rescue	T cruzi HTS
C[C@H](CO)N1C[C@H](C)[C@@H](CN(C)Cc2ccc(C(=O)Nc3ccccc3N)cc2)Oc2c(NC(=O)Nc3ccccc3)cccc2C1=O	nt	6	61*
C[C@@H]1CCCCO[C@H](CN(C)Cc2ccc(C(F)(F)F)cc2)[C@@H](C)CN([C@H](C)CO)C(=O)c2cc(NC(=O)Nc3ccc(F)cc3)ccc2O1	nt	7	71*
C[C@@H]1CN([C@@H](C)CO)C(=O)c2cc(NS(=O)(=O)c3cccs3)ccc2O[C@H]1CN(C)S(=O)(=O)c1ccc(F)cc1	1	5	62*
O=C(CCCCCC(=O)Nc1ccccc1O)N/N=C/c1ccc(O)cc1O	-1	-1	22
O=C(N/N=C/c1ccc(-n2ccnc2)cc1)c1ccccn1	-9	-2	7
C[C@@H]1CN([C@@H](C)CO)C(=O)c2cc(NC(=O)Nc3cccc4ccccc34)ccc2O[C@@H]1CN(C)Cc1ccc(C(F)(F)F)cc1	nt	nt	59*
COc1ccc(S(=O)(=O)Nc2ccc3c(c2)CC(=O)N([C@H](C)CO)C[C@@H](C)[C@@H](CN(C)Cc2ccc(C(=O)Nc4ccccc4N)cc2)O3)cc1	0	-18	50
C[C@H]1CN([C@@H](C)CO)C(=O)c2cccc(NC(=O)c3cnccn3)c2O[C@@H]1CN(C)Cc1ccc(Cl)c(Cl)c1	nt	-8	-11
C[C@H]1CN([C@@H](C)CO)C(=O)Cc2cc(NS(=O)(=O)c3ccc(Cl)cc3)ccc2O[C@@H]1CN(C)S(=O)(=O)c1cccs1	nt	12	-33
COc1ccc(NC(=O)Nc2ccc3c(c2)CC(=O)N([C@H](C)CO)C[C@@H](C)[C@H](CN(C)Cc2ccc(C(F)(F)F)cc2)O3)cc1	0	-43	?
O=C1O[C@H](c2ccccc2)[C@H](c2ccccc2)N2[C@H]1[C@@H](C(=O)N1CCN(c3ncccn3)CC1)[C@]1(C(=O)Nc3ccc(C#CCCO)cc31)[C@H]2c1ccc(O)cc1	1	nt	nt
COC(=O)CCCCCCC(=O)N/N=C/c1ccc(Sc2nnc(C)n2C)o1	nt	-2	2
C[C@H]1CN([C@@H](C)CO)C(=O)Cc2cc(N(C)C)ccc2O[C@@H]1CN(C)Cc1ccc(Oc2ccccc2)cc1	0	-1	67*
C[C@@H]1CN([C@H](C)CO)C(=O)c2cc(NC(=O)Nc3ccc(C(F)(F)F)cc3)ccc2O[C@@H]1CN(C)CC1CCCCC1	nt	-7	48
C[C@@H]1CN([C@H](C)CO)C(=O)c2cccc(NC(=O)NC3CCCCC3)c2O[C@H]1CN(C)Cc1ccc(-c2ccccc2)cc1	nt	-7	34
C[C@@H]1CCCCO[C@@H](CN(C)Cc2ccc(Cl)c(Cl)c2)[C@@H](C)CN([C@H](C)CO)C(=O)c2cc(NS(=O)(=O)c3ccccc3)ccc2O1	nt	-69	66*
C[C@H]1CN([C@@H](C)CO)C(=O)c2cccc(NC(=O)c3ccncc3)c2O[C@H]1CN(C)Cc1ccncc1	nt	11	-18
